The results in this text go back to ChEMBL document CHEMBL4732106, “Paracetamol analogues conjugated by FAAH induce TRPV1-mediated antinociception without causing acute liver toxicity” (Eur J Med Chem, 2021).

Calls of active or inactive are those of the source. The calls are words filed in the database; no cut-off is given here.

Series [1] in a line: Hepatotoxicity in C57BL/6 mouse assessed as centrilobular necrosis at 300 mg/kg, ip measured after 12 hrs by H and E staining based microscopic analysis. The format is toxicity, organism-based. To be noted: in vivo. A digest of the protocol: (§1)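 Male C57BL/6 mice (8 weeks) were fasted 12–16 h, then given 300 mg kg⁻¹ i.p. in saline. At 12 h, blood was taken for serum ALT/AST (automated analyser). The left medial liver lobe was fixed in 4% formaldehyde, cryosectioned at 10 μm and stained with H&E. The ALT/AST ratio was tested against 1. Mean ± SEM, n = 6–7.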

For series [2], the system named is Mus musculus. Description: Antipyretic activity against LPS-induced C57BL/6 mouse model of hyperthermia assessed as PGE2 level in diencephalon at 30 mg/kg, ip measured after 40 mins by LC-MS/MS analysis relative to control. It is filed as functional. A digest of the protocol: (§2)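 Male C57BL/6 mice got LPS (E. coli O111:B4, 100 μg kg⁻¹ i.p.) or saline, then 3 h later the drug i.p. in Ringer's acetate vehicle. Diencephalon was taken 40 min later and homogenized in Tris/EDTA/ascorbate with 10 μM MAFP and 100 μM ibuprofen. Prostanoids were quantified by negative-ion LC-MS/MS and expressed as % of LPS + vehicle. n = 6.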

Series [3] is described as follows: Prodrug conversion in FAAH-/- mouse brain assessed as N-arachidonoyl conjugate level per g protein at 100 mg/kg, ip measured after 20 mins by LC-MS/MS analysis. It is filed as ADME, organism-based. Details: unit: pmol/g protein. To be noted: in vivo. A digest of the protocol: (§3)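 FAAH+/+ and FAAH-/- mice (both sexes) received the primary amine i.p. in saline (sometimes with 5% DMSO). Brains were collected 20 min later, frozen, and homogenized in Tris/EDTA/ascorbate with 10 μM MAFP. N-arachidonoyl conjugates were quantified by positive-ion LC-MS/MS and normalized to protein.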

Series [4] in a line: Hepatotoxicity in C57BL/6 mouse assessed as change in ALT level at 300 mg/kg, ip measured after 12 hrs. It is filed as toxicity, organism-based. To be noted: in vivo. A digest of the protocol:
as §1

For series [5], the target named is T1, Fatty-acid amide hydrolase 1 (Mus musculus, UniProt O08914).
T1 sequence (O08914 whole entry): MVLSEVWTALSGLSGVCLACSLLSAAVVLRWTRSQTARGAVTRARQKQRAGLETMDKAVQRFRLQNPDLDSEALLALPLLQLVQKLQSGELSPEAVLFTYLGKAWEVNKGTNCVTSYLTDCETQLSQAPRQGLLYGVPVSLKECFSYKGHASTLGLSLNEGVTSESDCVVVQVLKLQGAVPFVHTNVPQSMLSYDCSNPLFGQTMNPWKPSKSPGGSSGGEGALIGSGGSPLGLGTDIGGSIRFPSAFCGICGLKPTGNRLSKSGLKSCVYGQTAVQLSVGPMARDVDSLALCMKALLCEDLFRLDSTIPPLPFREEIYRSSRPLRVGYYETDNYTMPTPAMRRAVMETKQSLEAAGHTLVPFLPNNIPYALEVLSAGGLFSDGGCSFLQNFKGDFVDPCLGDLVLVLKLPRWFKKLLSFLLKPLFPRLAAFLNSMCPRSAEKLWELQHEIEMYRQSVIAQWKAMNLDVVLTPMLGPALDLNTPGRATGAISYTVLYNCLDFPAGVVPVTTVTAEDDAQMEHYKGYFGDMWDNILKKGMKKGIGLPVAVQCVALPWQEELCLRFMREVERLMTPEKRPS
Description: Substrate activity at FAAH in FAAH+/+ mouse brain assessed as N-arachidonoyl conjugate level per g protein at 0.1 mM measured after 20 mins by LC-MS/MS analysis. The format is ADME, tissue-based. To be noted: 100 µM. Summed up: (§4)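 Brains from FAAH+/+ or FAAH-/- mice were homogenized in ice-cold 10 mM Tris with 1 mM EDTA and 0.3 mM ascorbic acid. Aliquots were incubated with 0.1 mM primary amine for 20 min at 37 °C with stirring. Reactions were stopped with cold acetone containing AM404-d4 internal standard, and conjugates were measured by LC-MS/MS. n = 5–7.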

The subject of series [6] is Mus musculus. Description: Antipyretic activity against LPS-induced C57BL/6 mouse model of hyperthermia assessed as TXB2 level in diencephalon at 30 mg/kg, ip measured after 40 mins by LC-MS/MS analysis relative to control. It is filed as functional. Summed up:
as §2

Series [7] is described as follows: Prodrug conversion in FAAH+/+ mouse brain assessed as N-arachidonoyl conjugate level per g protein at 100 mg/kg, ip measured after 20 mins by LC-MS/MS analysis. The format is ADME, organism-based. Details: unit: pmol/g protein. To be noted: in vivo. A digest of the protocol: as §3
Series [8] in a line: Prodrug conversion in FAAH-/- mouse brain assessed as N-arachidonoyl conjugate level per g protein at 0.1 mM measured after 20 mins by LC-MS/MS analysis. To be noted: in vitro, 100 µM. The format is ADME, tissue-based. A digest of the protocol: as §4
For series [9], the system named is Mus musculus. Description: Hepatotoxicity in C57BL/6 mouse assessed as change in ALT/AST ratio at 300 mg/kg, ip measured after 12 hrs. The format is functional. A digest of the protocol: as §1
Series [10] has as its system Mus musculus. Description: Antipyretic activity against LPS-induced C57BL/6 mouse model of hyperthermia assessed as reduction in body temperature at 30 mg/kg, ip measured after 75 mins. The format is functional, organism-based. A digest of the protocol:
(§5)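 Male C57BL/6 mice carried telemetry and recovered ≥1 week before use, housed at 29 °C ambient (near-thermoneutral). LPS 100 μg kg⁻¹ i.p. or saline was given, then drug or Ringer's acetate vehicle i.p. 3 h later. Core temperature was recorded continuously and analysed at the nadir time point. n = 4–9 per group.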

Series [11] deals with Mus musculus. Description: Antipyretic activity against LPS-induced C57BL/6 mouse model of hyperthermia assessed as PGF2alpha level in diencephalon at 30 mg/kg, ip measured after 40 mins by LC-MS/MS analysis relative to control. The format is functional. A digest of the protocol:
as §2

For series [12], the system named is Mus musculus. Description: Antipyretic activity against LPS-induced C57BL/6 mouse model of hyperthermia assessed as 6-keto-PGF1alpha level in diencephalon at 30 mg/kg, ip measured after 40 mins by LC-MS/MS analysis relative to control. It is filed as functional. Summed up: as §2
Series [13] in a line: Inhibition of prostanoid synthesis in FAAH-/- mouse assessed as PGF2alpha level in diencephalon at 150 mg/kg, ip measured after 40 mins by LC-MS/MS analysis relative to control. The format is functional. Details: scale not given: the % may be the effect or the level left. Summed up:
(§6)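 In a separate set, FAAH+/+ (n = 10–11) and FAAH-/- (n = 5) mice received LPS 100 μg kg⁻¹ i.p., then paracetamol 150 mg kg⁻¹ i.p. 3 h later. Diencephalic PGE2, PGF2α, 6-keto-PGF1α and TXB2 were measured by negative-ion LC-MS/MS and expressed as % of febrile vehicle-treated animals. Values below the detection limit were set to 1/4 of that limit.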

In series [14] the test system is Mus musculus. Description: Antipyretic activity against LPS-induced C57BL/6 mouse model of hyperthermia assessed as PGE2 level in diencephalon at 100 mg/kg, ip measured after 40 mins by LC-MS/MS analysis relative to control. It is filed as functional. Summed up:
as §2

Series [15] in a line: Inhibition of prostanoid synthesis in FAAH+/+ mouse assessed as PGE2 level in diencephalon at 150 mg/kg, ip measured after 40 mins by LC-MS/MS analysis relative to control. It is filed as functional. The arrangement: scale not given: the % may be the effect or the level left. Summed up: as §6
Series [16] is described as follows: Inhibition of prostanoid synthesis in FAAH-/- mouse assessed as TXB2 level in diencephalon at 150 mg/kg, ip measured after 40 mins by LC-MS/MS analysis relative to control. It is filed as functional. The arrangement: scale not given: the % may be the effect or the level left. A digest of the protocol:
as §6

The nature of series [17]: Inhibition of prostanoid synthesis in FAAH+/+ mouse assessed as PGF2alpha level in diencephalon at 150 mg/kg, ip measured after 40 mins by LC-MS/MS analysis relative to control. It is filed as functional. The arrangement: scale not given: the % may be the effect or the level left. A digest of the protocol: as §6
The test system of series [18] is Mus musculus. Description: Antipyretic activity against LPS-induced C57BL/6 mouse model of hyperthermia assessed as reduction in body temperature at 100 mg/kg, ip measured after 75 mins. It is filed as functional, organism-based. Summed up:
as §5

Series [19] is described as follows: Inhibition of prostanoid synthesis in FAAH+/+ mouse assessed as TXB2 level in diencephalon at 150 mg/kg, ip measured after 40 mins by LC-MS/MS analysis relative to control. Details: scale not given: the % may be the effect or the level left. The format is functional. Summed up: as §6
The test system of series [20] is Mus musculus. Description: Antipyretic activity against LPS-induced C57BL/6 mouse model of hyperthermia assessed as TXB2 level in diencephalon at 100 mg/kg, ip measured after 40 mins by LC-MS/MS analysis relative to control. It is filed as functional. A digest of the protocol:
as §2

Series [21] can be described thus: Inhibition of prostanoid synthesis in FAAH+/+ mouse assessed as 6-keto-PGF1alpha level in diencephalon at 150 mg/kg, ip measured after 40 mins by LC-MS/MS analysis relative to control. It is filed as functional. The arrangement: scale not given: the % may be the effect or the level left. A digest of the protocol: as §6
Series [22] relates to Mus musculus. Description: Antipyretic activity against LPS-induced C57BL/6 mouse model of hyperthermia assessed as 6-keto-PGF1alpha level in diencephalon at 100 mg/kg, ip measured after 40 mins by LC-MS/MS analysis relative to control. It is filed as functional. Summed up:
as §2

The subject of series [23] is Mus musculus. Description: Antipyretic activity against LPS-induced C57BL/6 mouse model of hyperthermia assessed as PGF2alpha level in diencephalon at 100 mg/kg, ip measured after 40 mins by LC-MS/MS analysis relative to control. It is filed as functional. Summed up: as §2
Series [24] can be described thus: Inhibition of prostanoid synthesis in FAAH-/- mouse assessed as 6-keto-PGF1alpha level in diencephalon at 150 mg/kg, ip measured after 40 mins by LC-MS/MS analysis relative to control. The format is functional. The arrangement: scale not given: the % may be the effect or the level left. A digest of the protocol: as §6
Series [25] can be described thus: Inhibition of prostanoid synthesis in FAAH-/- mouse assessed as PGE2 level in diencephalon at 150 mg/kg, ip measured after 40 mins by LC-MS/MS analysis relative to control. It is filed as functional. Details: scale not given: the % may be the effect or the level left. A digest of the protocol:
as §6

With `Nc1ccc(O)cc1` [4-AMINOPHENOL], the Activity entry in series [1] was “Non-Toxic”; in the series with Mus musculus [2], 44%; in series [4] it was “Non-Toxic”; in the series with Mus musculus [6], 60%; in the series on Mus musculus [11], 81%; in the series on Mus musculus [12], 60%. The Drug metabolism in series [3] was found to be 24 pmol; in series [5], 8.8 nmol/g; in series [7] it was 1002 pmol; in [8], 0.05 nmol/g. Besides, in the series on Mus musculus [9], the Ratio is on record as above 1. The outcome in the series on Mus musculus [10] was inactive.
Turning to `CC(=O)Nc1ccc(O)cc1` [ACETAMINOPHEN], the Activity in [13] was 10%; in [1], “Toxic”; in the series with Mus musculus [14], 13%; in [15] it was 8%; in series [16], 18%; in [17], 19%. Also, the Activity in series [19] was 25%; in series [4] it was “Toxic”; with Mus musculus [20] it was 36%; in series [21], 15%; with Mus musculus [22] it was 17%; with Mus musculus [23] it was 18%. For the same compound, the Activity worked out at 12% in series [24] and 9% in [25]. Besides, the result with Mus musculus [18] was Active.
